Test results published in ChEMBL document CHEMBL1126905, “Inhibitors of cholesterol biosynthesis. 2. 3,5-Dihydroxy-7-(N-pyrrolyl)-6-heptenoates, a novel series of HMG-CoA reductase inhibitors” (J Med Chem, 1993).

Test system: not listed separately
Assay: Lipophilicity was determined
Format: physicochemical
Settings: octanol/water

Row | logD | Structure (SMILES)
1 | 2.8 | COC(=O)C[C@H](O)C[C@H](O)/C=C/n1c(C(C)C)cc(-c2cccc(Br)c2)c1-c1ccc(F)cc1
2 | 2.57 | COC(=O)C[C@H](O)C[C@H](O)/C=C/n1c(C(C)C)cc(-c2cccc(Cl)c2)c1-c1ccc(F)cc1
3 | 2.1 | COC(=O)C[C@H](O)C[C@H](O)/C=C/n1c(C(C)C)cc(-c2ccc(F)cc2)c1-c1ccc(F)cc1
4 | 0.9 | COC(=O)C[C@H](O)C[C@H](O)/C=C/n1c(C(C)C)cc(-c2ccncc2)c1-c1ccc(F)cc1

Molecular target: T1, 3-hydroxy-3-methylglutaryl-coenzyme A reductase (Rattus norvegicus, UniProt P51639)
T1 sequence (P51639 whole entry): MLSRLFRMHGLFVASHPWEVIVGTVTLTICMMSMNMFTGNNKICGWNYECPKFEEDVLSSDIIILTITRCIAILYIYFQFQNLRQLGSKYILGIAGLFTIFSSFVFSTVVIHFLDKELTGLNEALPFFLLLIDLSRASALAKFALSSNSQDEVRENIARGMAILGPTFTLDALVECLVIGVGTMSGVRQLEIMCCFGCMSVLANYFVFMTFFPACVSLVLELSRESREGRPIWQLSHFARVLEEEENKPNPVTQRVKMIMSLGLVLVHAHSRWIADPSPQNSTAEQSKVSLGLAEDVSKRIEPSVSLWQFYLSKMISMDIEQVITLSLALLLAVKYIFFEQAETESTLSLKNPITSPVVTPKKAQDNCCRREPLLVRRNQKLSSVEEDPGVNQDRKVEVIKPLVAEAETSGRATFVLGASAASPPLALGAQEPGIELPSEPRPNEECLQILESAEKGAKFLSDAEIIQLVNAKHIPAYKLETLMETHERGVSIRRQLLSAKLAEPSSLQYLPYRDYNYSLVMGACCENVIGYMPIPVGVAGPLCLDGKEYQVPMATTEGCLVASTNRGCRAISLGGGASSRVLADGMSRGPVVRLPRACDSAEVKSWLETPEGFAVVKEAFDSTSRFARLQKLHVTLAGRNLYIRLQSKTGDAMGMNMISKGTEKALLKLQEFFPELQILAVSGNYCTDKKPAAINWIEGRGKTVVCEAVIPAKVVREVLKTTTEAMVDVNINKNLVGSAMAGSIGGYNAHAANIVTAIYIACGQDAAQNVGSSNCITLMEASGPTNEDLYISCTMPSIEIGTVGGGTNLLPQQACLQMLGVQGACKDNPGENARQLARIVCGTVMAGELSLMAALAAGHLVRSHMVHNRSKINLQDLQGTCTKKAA
Assay: Inhibition of rat liver microsomal HMG-CoA reductase
Settings: not given
Method in brief: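 Test agents run as sodium salts of the dihydroxy carboxylic acids, against rat liver microsomal enzyme. Five dose levels per inhibitor, at least in duplicate, on at least two separate occasions. IC50 given as the mean, with pravastatin sodium salt as reference.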

Row | Structure (SMILES) | IC50 [nM]
5 | COC(=O)C[C@H](O)C[C@H](O)CCn1c(C(C)C)cc(-c2ccc(F)cc2)c1-c1ccc(F)cc1 | 105
6 | COC(=O)C[C@H](O)C[C@H](O)/C=C/n1c(C(C)C)cc(-c2ccc(F)cc2)c1-c1cccc(Br)c1 | 69
7 | COC(=O)C[C@H](O)C[C@H](O)/C=C/n1c(C(C)C)cc(-c2ccc(F)cc2)c1-c1ccccc1 | 25
8 | COC(=O)C[C@H](O)C[C@H](O)/C=C/n1c(C(C)C)cc(-c2ccncc2)c1-c1ccc(F)cc1 | 5
9 | COC(=O)C[C@H](O)C[C@H](O)/C=C/n1c(C(C)C)cc(-c2ccc(F)cc2)c1-c1cccc(Cl)c1 | 71
10 | CC[C@H](C)C(=O)O[C@H]1C[C@@H](C)C=C2C=C[C@H](C)[C@H](CC[C@@H]3C[C@@H](O)CC(=O)O3)[C@H]21 [LOVASTATIN] | 3
11 | CC[C@H](C)C(=O)O[C@H]1C[C@H](O)C=C2C=C[C@H](C)[C@H](CC[C@@H](O)C[C@@H](O)CC(=O)O)[C@H]21 [PRAVASTATIN SODIUM] | 5

Molecules with a lower IC50, results first:

Row | IC50 [nM] | Structure (SMILES)
12 | 0.5 | COC(=O)C[C@H](O)C[C@H](O)/C=C/n1c(C(C)C)cc(-c2cccc(Br)c2)c1-c1ccc(F)cc1
13 | 2 | COC(=O)C[C@H](O)C[C@H](O)/C=C/n1c(C(C)C)cc(-c2cccc(Cl)c2)c1-c1ccc(F)cc1
14 | 2 | COC(=O)C[C@H](O)C[C@H](O)/C=C/n1c(C(C)C)cc(-c2ccccc2)c1-c1ccc(F)cc1
15 | 2 | COC(=O)C[C@H](O)C[C@H](O)/C=C/n1c(C(C)C)cc(-c2ccccn2)c1-c1ccc(F)cc1
16 | 2 | COC(=O)C[C@H](O)C[C@H](O)/C=C/n1c(C(C)C)cc(-c2ccc(F)cc2)c1-c1ccc(F)cc1
17 | 0.3 | COC(=O)C[C@H](O)C[C@H](O)/C=C/n1c(-c2ccc(F)cc2)c(-c2ccc(F)cc2)c(Br)c1C(C)C
